One may read the IC50 as the concentration that inhibits the measured activity by half.

The values that follow come from ChEMBL document CHEMBL4414603, “Extracellular vs Intracellular Delivery of CO: Does It Matter for a Stable, Diffusible Gasotransmitter?” (J Med Chem, 2019).

Series [1] relates to RAW264.7. Briefly: Cytotoxicity against mouse RAW264.7 cells assessed as reduction in cell viability incubated for 1 hr under 460 nm LED light illumination and measured after 23 hrs by MTT assay. It is filed as cell-based. The settings on record: for Activity: mouse, raw264.7. The method in brief:
(§1)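 RAW 264.7 cells (within 5 passages, phenol-red-free DMEM-F12K, 10% FBS) seeded at 1.0×10^4/well for 24 h, then dosed 0.08–100 μM (≤0.4% DMSO). Light arm: blue LED array (66,351 lx) 1 h, then 23 h more; dark arm kept unlit. MTT 4 h, formazan in DMSO, A560 minus A750, normalised to vehicle; 3 biological × 3 technical replicates, mean ± SEM.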
(Formazan colour is commonly taken as a measure of viable cells.)

The test system of series [2] is RAW264.7. Briefly: Antiinflammatory activity in mouse RAW264.7 cells assessed as reduction in LPS-induced TNF-alpha level up to 1 uM incubated for 4 hrs prior to 460 nm LED light illumination for 1 hr followed by 6 hrs incubation under dark condition and subsequent LPS-stimulation and measured after 1 hr by ELISA. It is filed as functional, cell-based. The procedure, abridged:
(§2)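 RAW 264.7 cells seeded at 1.0×10^4/well, 24 h; compound 0.04–50 μM (0.4% DMSO vehicle) for 4 h without light; one plate then given blue LED (66,351 lx) 1 h at 37 °C. Both plates held 6 h dark at 37 °C, then E. coli O127:B8 LPS 1 μg/mL final for 1 h; supernatant TNF-α by mouse ELISA; 3 experiments, 2 technical replicates, mean ± SEM.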
Background: In an ELISA, binding on a coated surface is turned into a signal by an enzyme label.

Series [3] has as its system RAW264.7. Nature of the series: Antiinflammatory activity in mouse RAW264.7 cells assessed as reduction in LPS-induced TNF-alpha expression at up to 50 uM preincubated for 4 hrs followed by 6 hrs incubation under dark condition and subsequent LPS-stimulation and measured after 1 hr by ELISA. It is filed as functional, cell-based. The method in brief:
as §2

Series [4] concerns the target T1, Albumin (Bos taurus, UniProt P02769). Briefly: Binding affinity to bovine serum albumin at pH 7.4 TRIS buffer by fluorescence based Stern-Volmer plot analysis. The settings on record: cattle, isolated protein. The class given is ADME. The method in brief:
(§3)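 Tryptophan fluorescence quench of BSA (1.4 μM) in TRIS buffer pH 7.4 at 295 K, excitation 282 nm, titrated with compound at 0–22.4 μM; data fitted by Stern-Volmer and modified Stern-Volmer plots.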

A short description of series [5]: Drug metabolism in mouse RAW264.7 cells assessed as CO release at 50 uM incubated 4 hrs prior to compound washout followed by 1-Ac addition for 30 mins and subsequent 460 nm LED light illumination for 1 hr by Hoechst 33342 dye based fluorescence assay. The class given is ADME, cell-based. The settings on record: raw264.7, 4 h. The method in brief:
(§4)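 RAW 264.7 cells on chamber slides given 50 μM compound 4 h, then washed 3x with plain medium or left unwashed; Nile red CO sensor 1-Ac 5 μM final (0.2% DMSO) 30 min; blue LED (66,351 lx, 2 cm) 1 h at 37 °C, then 1 h dark at 37 °C; Hoechst 33342 stain; red channel ex 550–600/em 598–660 nm.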

Series [6] is described as follows: Absorption property of the compound in DMSO assessed as reduction in absorption wavelength at 0.05 mmol incubated for 14 hrs under 419 nm light illumination. The class given is physicochemical.
Series [7] can be described thus: Drug metabolism in DMSO assessed as CO release at 0.05 mmol incubated for 24 hrs under 419 nm light illumination.
Series [8] concerns the target T1, Albumin. Briefly: Binding affinity to bovine serum albumin at pH 7.4 TRIS buffer at 1:1 ratio of compound to protein by fluorescence based assay. The settings on record: cattle, isolated protein. The class given is ADME. The procedure, abridged:
as §3

The nature of series [9]: Drug uptake in mouse RAW264.7 cells assessed as intracellular accumulation at 50 uM after 4 hrs by Hoechst 33342 staining based fluorescence inverted microscopic method. The class given is ADME, cell-based. The settings on record: raw264.7, 4 h. The procedure, abridged:
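RAW 264.7 cells seeded at 1.0×10^4 cells/[…] in chamber slides, adhered 24 h, exposed to 50 μM compound (from 25 mM DMSO stock; 0.4% DMSO final) 4 h with minimal light; Hoechst 33342 15 min, three PBS washes; imaged at 20x, blue channel ex 310–390/em 420–470 nm.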

Series [10] has as its system RAW264.7. Briefly: Dark toxicity against mouse RAW264.7 cells assessed as reduction in cell viability up to 100 uM after 24 hrs by MTT assay. The settings on record: raw264.7, 24 h. It is filed as cell-based. The procedure, abridged:
as §1

Series [11] in a line: Emission property of the compound in DMSO assessed as tautomeric state emission wavelength at 100 uM. It is filed as physicochemical.
Series [12] can be described thus: Solubility of the compound in DMSO at < 50 mM. The class given is physicochemical.
A short description of series [13]: Drug metabolism in DMSO assessed as sodium 7-(benzoyloxy)-6-carboxynaphthalene-1-sulfonate metabolite formation at 0.05 mmol incubated for 24 hrs under 419 nm light illumination by FTIR analysis.
Series [14] can be described thus: Absorption property of the compound in DMSO assessed as minimum absorption wavelength at 100 uM. The class given is physicochemical.
Series [15] in a line: Drug metabolism in DMSO assessed as sodium 7-(benzoyloxy)-6-carboxynaphthalene-1-sulfonate metabolite formation at 0.05 mmol incubated for 24 hrs under 419 nm light illumination by 2D-COSY analysis.
A short description of series [16]: Stability of the compound in FBS supplemented DMEM-F12 medium incubated for >= 1 month under dark condition.
A short description of series [17]: Solubility of the compound in water at < 50 mM. The class given is physicochemical. The following applies: buffer.
Series [18] can be described thus: Solubility of the compound in PBS buffer at < 50 mM. The class given is physicochemical.
Series [19] is described as follows: Drug metabolism in mouse RAW264.7 cells assessed as CO release at 50 uM preincubated 4 hrs followed by 1-Ac addition for 30 mins and subsequent 460 nm LED light illumination for 1 hr by Hoechst 33342 dye based fluorescence assay. The following applies: raw264.7, 50 µM. The class given is ADME, cell-based. The method in brief:
as §4

The nature of series [20]: Solubility of the compound in FBS supplemented DMEM-F12 medium at < 50 mM. The class given is physicochemical.
The test system of series [21] is RAW264.7. Briefly: Cytotoxicity against mouse RAW264.7 cells assessed as reduction in cell viability up to 100 uM incubated for 1 hr under 460 nm LED light illumination and measured after 23 hrs by MTT assay. It is filed as cell-based. The settings on record: raw264.7, 1 h. The procedure, abridged:
as §1

A short description of series [22]: Emission property of the compound in water assessed as emission wavelength at 100 uM. The class given is physicochemical. The settings on record: buffer. The procedure, abridged: (§5)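 Emission spectra recorded at 0.1 mM in water, 10 mM PBS pH 7.4, or DMEM/F12K with 10% FBS; excitation 410 nm or 467 nm, slit width 3.0 nm.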
Series [23] is described as follows: Drug uptake in mouse RAW264.7 cells assessed as extracellular accumulation at 50 uM incubated for 4 hrs under dark condition followed by compound washout by Hoechst 33342 staining based fluorescence inverted microscopic method. It is filed as ADME, cell-based. The following applies: raw264.7, 4 h. The method in brief: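 After 4 h dark incubation of RAW 264.7 cells with 50 μM compound, cells washed with medium containing 10% FBS; pooled washes read by fluorescence (ex 410 nm, slit 3.0 nm) against a 50 μM standard.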

Series [24] is described as follows: Absorption property of the compound in pH 7.4 PBS buffer assessed as absorption wavelength at 100 uM. The class given is physicochemical. The following applies: pH 7.4, 100 µM.
The nature of series [25]: Drug metabolism in DMSO assessed as sodium 7-(benzoyloxy)-6-carboxynaphthalene-1-sulfonate metabolite formation at 0.05 mmol incubated for 24 hrs under 419 nm light illumination by HMBC analysis.
A short description of series [26]: Stability of the compound in water incubated for >= 1 month under dark condition. It is filed as physicochemical. The following applies: buffer.
A short description of series [27]: Stability of the compound in PBS buffer incubated for >= 1 month under dark condition. It is filed as physicochemical.
The nature of series [28]: Emission property of the compound in 10% FBS supplemented DMEM-F12 medium assessed as excitation wavelength. It is filed as physicochemical.
Series [29] is described as follows: Drug metabolism in DMSO assessed as sodium 7-(benzoyloxy)-6-carboxynaphthalene-1-sulfonate metabolite formation at 0.05 mmol incubated for 24 hrs under 419 nm light illumination by ESI/APCI-MS analysis.
Series [30] can be described thus: Drug metabolism in DMSO assessed as sodium 7-(benzoyloxy)-6-carboxynaphthalene-1-sulfonate metabolite formation at 0.05 mmol incubated for 24 hrs under 419 nm light illumination by 13C-NMR analysis.
The nature of series [31]: Absorption property of the compound in 10% FBS supplemented DMEM-F12 medium assessed as absorption wavelength at 100 uM. It is filed as physicochemical.
Series [32] in a line: Absorption property of the compound in water assessed as absorption wavelength at 100 uM. The class given is physicochemical. The settings on record: buffer.
Series [33] in a line: Emission property of the compound in 10% FBS supplemented DMEM-F12 medium assessed as emission wavelength at 100 uM. It is filed as physicochemical. The method in brief:
as §5

A short description of series [34]: Stability of the compound in DMSO incubated for >= 1 month under dark condition. The class given is physicochemical.
Series [35] can be described thus: Emission property of the compound in pH 7.4 PBS buffer assessed as excited state emission wavelength at 100 uM. The class given is physicochemical. The following applies: pH 7.4, 100 µM.
The nature of series [36]: Drug metabolism in DMSO assessed as sodium 7-(benzoyloxy)-6-carboxynaphthalene-1-sulfonate metabolite formation at […] after 24 hrs illuminated with visible light by 1H-NMR analysis. The method in brief:
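Roughly 0.05 mmol compound in 5.0 mL DMSO, under air, irradiated in a photoreactor with 419 nm lamps (2,450 lx) until the lowest-energy absorption band disappeared (~24 h); photoproduct then characterised.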

Series [37] is described as follows: Emission property of the compound in DMSO assessed as excited state emission wavelength at 100 uM. The class given is physicochemical.
A short description of series [38]: Drug metabolism in DMSO assessed as sodium 7-(benzoyloxy)-6-carboxynaphthalene-1-sulfonate metabolite formation at 0.05 mmol incubated for 24 hrs under 419 nm light illumination by HSQC analysis.

The structures appear in SMILES notation. The source made the active and inactive calls. The calls are words filed in the database; no cut-off is given here.

T1 sequence (P02769 whole entry): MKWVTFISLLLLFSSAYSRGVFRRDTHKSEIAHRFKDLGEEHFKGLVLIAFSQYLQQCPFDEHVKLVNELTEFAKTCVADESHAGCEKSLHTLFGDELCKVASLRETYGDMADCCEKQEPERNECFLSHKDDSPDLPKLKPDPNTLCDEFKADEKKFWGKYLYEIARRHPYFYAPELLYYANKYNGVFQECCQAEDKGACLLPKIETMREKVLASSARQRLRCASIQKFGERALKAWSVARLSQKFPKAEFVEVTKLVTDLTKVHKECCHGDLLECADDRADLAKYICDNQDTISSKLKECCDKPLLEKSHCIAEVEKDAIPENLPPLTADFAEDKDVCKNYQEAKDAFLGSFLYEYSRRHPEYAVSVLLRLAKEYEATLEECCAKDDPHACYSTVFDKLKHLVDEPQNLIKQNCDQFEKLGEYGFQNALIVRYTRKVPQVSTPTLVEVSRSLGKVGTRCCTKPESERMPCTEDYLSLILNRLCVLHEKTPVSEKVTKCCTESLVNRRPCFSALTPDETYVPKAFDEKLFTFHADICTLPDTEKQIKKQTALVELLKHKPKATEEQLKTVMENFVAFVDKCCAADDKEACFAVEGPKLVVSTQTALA

As for `O=C(Oc1cc2ccccc2cc1C(=O)O)c1ccccc1`, the Activity entry in the series with RAW264.7 [1] was “Non-Toxic”.

On to `O=c1c(O)c(-c2ccccc2)oc2cc3ccccc3cc12`, for which the outcome with RAW264.7 [2] and with RAW264.7 [3] was Active. The IC50 in the series with RAW264.7 [1] (Mus musculus, RAW264.7) was found to be 22.4 µM. Besides, the Ka on Albumin [4] came to 3.2 ×10³ /M. Also, the Drug metabolism result in [5] is recorded as “Metabolite_Detected”; in series [7], “Metabolite detected”. In addition, the Activity result in series [6] is “Active”; at Albumin [8] it was “Active”; with RAW264.7 [10], “Non-Toxic”. Also, the Drug uptake entry in series [9] was “Active”.

`O=C(Oc1cc2c(S(=O)(=O)O)cccc2cc1C(=O)O)c1ccccc1`: the Activity entry with RAW264.7 [1] is listed as “Non-Toxic”.

For `O=c1c(O)c(-c2ccccc2)oc2cc3c(S(=O)(=O)[O-])cccc3cc12.[Na+]`, the Activity in [11] is 610 nm; in series [14], 410 nm; in the series on RAW264.7 [21], “Non-Toxic”; in [22], 560 nm; in series [24] it was 450 to 500 nm; in [28], 467 nm. Besides, the Activity in [31] is 450 to 500 nm; on Albumin [8], “Active”; in series [32], 450 to 500 nm; in series [33], 600 nm; in series [35], 410 nm; in [37], 480 nm. In the series with RAW264.7 [10], the Activity entry was “Non-Toxic”. Further, the solubility result in series [12], in series [17], in series [18] and in series [20] was “Soluble” in each case. For the same compound, the outcome in the series with RAW264.7 [2] and in the series with RAW264.7 [3] was Active. The Drug metabolism entry in series [13] is “Metabolite detected”; in series [15], “Metabolite detected”; in series [19], “Metabolite_Detected”; in series [5] it was “Metabolite_Detected”; in series [25] it was “Metabolite detected”; in series [7], “Metabolite detected”. Further, the Drug metabolism entry in series [29], in series [30], in series [36] and in series [38] was “Metabolite detected” in each case. The Stability result in series [16], in series [26], in series [27] and in series [34] was “Stable” each time. This compound yielded a Ka on Albumin [4] of 4.1 ×10⁵ /M. The Drug uptake result in [23] and in [9] was “Not Active” each time.
